Results on nine compounds are retold here after ChEMBL document CHEMBL1759894, “Synthesis and SAR investigations of novel 2-arylbenzimidazole derivatives as melanin-concentrating hormone receptor 1 (MCH-R1) antagonists” (Bioorg Med Chem Lett, 2011).

In data set [1] the target is Melanin-concentrating hormone receptor 1 (Homo sapiens, UniProt Q99705). The data set is described as follows: Displacement of Eu-labeled MCH from human MCH-R1 expressed in CHO by time-resolved fluorometric assay. An outline of the steps: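 Competitive binding on membranes from CHO cells expressing human MCH-R1, with Eu-labeled MCH as tracer and time-resolved fluorometric read-out. IC50 values are means of at least two measurements.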
Chain of Melanin-concentrating hormone receptor 1 (Q99705 whole entry): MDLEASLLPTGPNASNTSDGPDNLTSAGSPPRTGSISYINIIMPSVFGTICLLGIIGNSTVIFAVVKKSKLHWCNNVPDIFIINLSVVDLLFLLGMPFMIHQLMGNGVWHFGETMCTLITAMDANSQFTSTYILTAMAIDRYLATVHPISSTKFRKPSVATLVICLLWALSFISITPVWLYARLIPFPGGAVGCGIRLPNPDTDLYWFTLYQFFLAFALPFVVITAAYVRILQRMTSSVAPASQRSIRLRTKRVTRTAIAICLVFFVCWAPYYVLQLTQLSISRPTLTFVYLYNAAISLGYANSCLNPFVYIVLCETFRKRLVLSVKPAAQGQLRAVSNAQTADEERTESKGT

Data set [2] is described as follows: Drug level in rat brain at 10 mg/kg, po at 3 hrs. Set-up: dose 10 mg/kg, route oral. The settings on record: read-out: Drug uptake. The class given is ADME, organism-based. An outline of the steps:
(§1)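 SD rats were given 10 mg/kg orally, and concentrations were measured 3 h after dosing. Values are means of n = 3 rats.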

For data set [3], the target named is Voltage-gated inwardly rectifying potassium channel KCNH2 (Homo sapiens, UniProt Q12809). The data set is described as follows: Inhibition hERG by patch clamp method. Background: Block of hERG is tested as a sign of cardiac risk.
Chain of Voltage-gated inwardly rectifying potassium channel KCNH2 (Q12809 whole entry): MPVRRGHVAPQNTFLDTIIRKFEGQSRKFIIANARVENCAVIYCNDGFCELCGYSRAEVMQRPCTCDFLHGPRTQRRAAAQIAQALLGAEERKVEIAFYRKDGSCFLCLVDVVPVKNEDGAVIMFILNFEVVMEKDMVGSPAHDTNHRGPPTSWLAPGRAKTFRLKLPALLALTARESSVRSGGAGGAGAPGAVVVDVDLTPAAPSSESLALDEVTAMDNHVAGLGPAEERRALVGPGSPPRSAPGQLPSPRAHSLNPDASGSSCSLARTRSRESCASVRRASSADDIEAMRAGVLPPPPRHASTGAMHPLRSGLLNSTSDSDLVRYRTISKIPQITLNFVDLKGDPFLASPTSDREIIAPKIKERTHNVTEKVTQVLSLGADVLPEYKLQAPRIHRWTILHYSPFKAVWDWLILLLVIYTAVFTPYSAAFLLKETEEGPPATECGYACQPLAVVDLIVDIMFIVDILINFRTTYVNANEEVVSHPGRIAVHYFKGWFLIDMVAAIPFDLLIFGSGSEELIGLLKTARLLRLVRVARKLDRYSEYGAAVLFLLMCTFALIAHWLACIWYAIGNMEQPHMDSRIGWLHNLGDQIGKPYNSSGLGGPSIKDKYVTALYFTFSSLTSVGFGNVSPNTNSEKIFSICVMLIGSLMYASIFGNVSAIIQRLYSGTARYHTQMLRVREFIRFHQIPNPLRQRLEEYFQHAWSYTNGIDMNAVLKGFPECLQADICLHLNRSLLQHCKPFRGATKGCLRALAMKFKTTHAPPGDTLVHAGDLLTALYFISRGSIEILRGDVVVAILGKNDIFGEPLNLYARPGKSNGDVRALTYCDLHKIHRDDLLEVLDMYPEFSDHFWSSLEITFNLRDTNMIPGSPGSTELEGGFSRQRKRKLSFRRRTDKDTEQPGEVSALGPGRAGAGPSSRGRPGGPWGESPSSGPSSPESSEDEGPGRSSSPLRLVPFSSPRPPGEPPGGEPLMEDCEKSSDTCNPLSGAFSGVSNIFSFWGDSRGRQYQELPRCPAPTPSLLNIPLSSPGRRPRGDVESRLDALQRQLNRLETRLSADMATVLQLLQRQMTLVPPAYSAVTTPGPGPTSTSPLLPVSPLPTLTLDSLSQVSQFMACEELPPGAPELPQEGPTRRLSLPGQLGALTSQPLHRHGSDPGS
Data set [4] is described as follows: Metabolic stability in rat liver microsomes after 30 mins. The class given is ADME, Microsome. As to conditions: read-out: Stability. (In general: Microsomes from liver hold many membrane-bound enzymes, among them those of drug oxidation.)
Data set [5] is described as follows: Oral bioavailability in rat at 10 mg/kg. In kind it is ADME, organism-based. The settings on record: in vivo. In outline:
(§2)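 Rats received 10 mg/kg by both intravenous and oral routes, n = 3.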

The nature of data set [6]: Half life in rat at 10 mg/kg, iv and po. The class given is ADME, organism-based. Details: dose 10 mg/kg, route oral. The settings on record: in vivo. An outline of the steps:
as §2

Data set [7] can be described thus: Metabolic stability in human liver microsomes after 30 mins. As to conditions: read-out: Stability. In kind it is ADME, Microsome.
The nature of data set [8]: Plasma concentration in rat at 10 mg/kg, po at 3 hrs. The class given is ADME, organism-based. Details: dose 10 mg/kg, route oral. In outline: as §1
A short description of data set [9]: Clearance in rat at 10 mg/kg, iv. In kind it is ADME, organism-based. Set-up: dose 10 mg/kg, route intravenous. As to conditions: in vivo. In outline:
as §2

The next data set deals with Rattus norvegicus. The data set is described as follows: Volume of distribution at steady state in rat at 10 mg/kg, iv and po. Details: dose 10 mg/kg, route oral. The class given is ADME, organism-based. The settings on record: in vivo. In outline: as §2

A word on the IC50: it is the midpoint of a concentration-inhibition curve. A higher IC50 goes with weaker potency. In turn, `CC(=O)Nc1cccc(C2CCN(CCn3c(-c4ccccc4)nc4ccccc43)CC2)c1` had an IC50 in data set [1] of 10000 nM. That is a double-digit micromolar value. For orientation: bioavailability means dose-corrected exposure relative to a reference, in per cent. As usually defined, the half-life is the time in which the quantity being followed falls by half. Lower therefore signals rapid decline. One may read the clearance as the volume of plasma or blood freed of the substance per unit of time. The low end stands for a low capacity for elimination, the high end for a high capacity for elimination. Consider `CC(=O)Nc1cccc(C2CCN(CCCn3c(-c4ccc(Cl)cc4)nc4ccccc43)CC2)c1`, for which the concentration at 3 h in data set [2] came to 160 ng/g; in data set [8], 420 ng/mL. Besides, in [3], half-maximal inhibition (IC50) required 3 nM. Besides, the values for the remaining at 0.5 h in data set [4] and in data set [7] were 98% and 97%, respectively. The bioavailability in data set [5] was determined as 99%. Further, in [6], the half-life is 4.3 h. In data set [9], the clearance came to 28.3 mL/min/kg. This compound gave a Vdss in the data set on Rattus norvegicus of 6 L/kg. Consider `CC(=O)Nc1cccc(C2CCN(CCCn3c(-c4ccccc4C(F)(F)F)nc4ccccc43)CC2)c1`, for which the half-inhibitory concentration (IC50) in data set [1] stood at 50 nM. Still for that read-out and setting: the value for `CC(=O)Nc1cccc(C2CCN(CCCn3c(-c4cccc(C(F)(F)F)c4)nc4ccccc43)CC2)c1` was 30 nM; that for `CCc1ccc(-c2nc3ccccc3n2CCCN2CCC(c3cccc(NC(C)=O)c3)CC2)cc1` was 32 nM. The same measure, in the same setting: under `CC(=O)Nc1cccc(C2CCN(CCCn3c(-c4ccc(C(C)C)cc4)nc4ccccc43)CC2)c1` stands 60 nM.

For `CC(=O)Nc1ccccc1C1CCN(CCCn2c(-c3ccc(Cl)cc3)nc3ccccc32)CC1`, the 50% inhibitory concentration (IC50) in [1] was > 6000 nM. On the same count and under the same terms, the value for `CC(=O)Nc1ccc(C2CCN(CCCn3c(-c4ccc(Cl)cc4)nc4ccccc43)CC2)cc1` was 5380 nM; that for `Cc1ccc(C(=O)Nc2cccc(C3CCN(CCCn4c(-c5ccc(Cl)cc5)nc5ccccc54)CC3)c2)cc1` was 300 nM.
